A selection: hits, their analogues and other compounds. The true share with any hit is near 4.9%.
WT yeast gro inh = growth inhibition of WT strain, primary screen, mitochondrial fusion inhibitor project, WT and mutant strains, chemical genetic | AID 1362, 2008 | mitochondrial fusion phenotypic screen | 190,000 tested, 2.1% active | inhibition, % at 10 µM; in the data active means inhibition above about 58%; tested in S. cerevisiae
NPY-Y1 antag = NPY-Y1 receptor antagonists, primary screen, cell-based; Neuropeptide Y receptor type 1 (Homo sapiens), P25929; HEK293-CNG Y1 cells, membrane potential fluorescence; NPY at EC95, then isoproterenol; inhibition, % at 3.6 µM; 200,000 tested, 1% active;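 active means inhibition above the campaign mean inhibition of all tested compounds plus 3 SD, cut at about 20% in these data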;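 further: 0% = DMSO wells given NPY plus isoproterenol and 100% = isoproterenol alone without NPY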
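Material: HEK293 cells with Y1 receptor plus CNG channel; times: compound incubation 1 h at room temperature, readout 45 min post-stimulation; signal: fluorescence, membrane potential probe; read-out basis: fluorescence ratio normalized to % inhibition between controls; benchmarks: full-block control isoproterenol-only wells, zero-block control NPY plus isoproterenol wells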
NPY Y2 blocker = NPY-Y2 receptor antagonists, primary screen, cell-based | Neuropeptide Y receptor type 2 (Homo sapiens), P49146 | NPY-Y2 expressing cells, antagonist mode | inhibition, % at 2.7 µM | 140,000 tested, 0.99% active; in the data active means inhibition above about 17%;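 further: 0% = vehicle with agonist challenge and 100% = reference antagonist with challenge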
Target sequence (P49146 whole entry, looked up): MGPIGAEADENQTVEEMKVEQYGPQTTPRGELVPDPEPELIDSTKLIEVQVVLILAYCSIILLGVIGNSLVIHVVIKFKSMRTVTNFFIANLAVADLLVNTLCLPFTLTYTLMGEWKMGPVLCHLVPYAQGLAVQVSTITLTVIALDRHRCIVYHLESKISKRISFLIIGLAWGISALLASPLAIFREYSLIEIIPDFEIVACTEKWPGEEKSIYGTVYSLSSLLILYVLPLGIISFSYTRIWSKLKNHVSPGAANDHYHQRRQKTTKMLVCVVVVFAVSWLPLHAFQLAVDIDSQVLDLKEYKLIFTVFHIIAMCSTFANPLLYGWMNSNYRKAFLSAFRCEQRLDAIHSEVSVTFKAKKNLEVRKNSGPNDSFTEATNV
NPY-Y2 PAM-ag = NPY-Y2 potentiators or agonists, primary screen, cell-based | Neuropeptide Y receptor type 2 (Homo sapiens), P49146 | cells expressing NPY-Y2, potentiator/agonist read-out | activation, % at 3.6 µM | 220,000 tested, 0.45% active | AID 1359, 2008; in the data active means activation above about 27%;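 further: cells stimulated with NPY near EC25 plus isoproterenol at EC100; 0% = vehicle plus submaximal agonist and 100% = vehicle plus saturating agonist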
RAM inhibit = inhibitors of the yeast RAM network, primary screen, dse1pr::URA3 reporter, 5-FOA selection; S. cerevisiae dse1pr::URA3 reporter, 5-FOA growth OD615, 2 d; analog-sensitive cbk1-as2 kinase mutant strain; inhibition, % at 50 µM; 190,000 tested, 1.8% active;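 active means inhibition above a set limit, 3 SD over mean compound inhibition, cut at about 8.4% in these data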;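 further: 0% = DMSO-only wells with no growth and 100% = 10 µM 1-NA-PP1 full growth; inhibition rescues growth on 5-FOA so higher OD means more RAM inhibition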
NPY-Y1 PAM-ag = NPY-Y1 receptor potentiators or agonists, primary screen, cell-based; Neuropeptide Y receptor type 1 (Homo sapiens), P25929; NPY-Y1 expressing cells, potentiator/agonist activation; 220,000 tested, 0.37% active; activation, % at 3.6 µM; in the data active means activation above about 33%, passing the limit was not always enough;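 further: cells stimulated with NPY at EC10 then isoproterenol at EC100; 0% = low agonist plus stimulus and 100% = saturating agonist plus stimulus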
NPY-Y2 pot conf = NPY-Y2 potentiators or agonists, confirmation, cell-based. shares compounds with NPY-Y2 PAM-ag. cell-based NPY-Y2 potentiator/agonist assay. activation, % at 3.6 µM. AID 1539, 2009. 450 tested, 20% active; in the data active means activation above about 33%
NPY-Y1 counter = NPY-Y1 potentiators or agonists, counter-screen for NPY-Y2 potentiator project, cell-based, fluorescence; shares compounds with NPY-Y2 PAM-ag; Y1 HEK293-CNG cells, membrane potential fluorescence; activation, % at 3.6 µM; 450 tested, 20% active; AID 1651, 2009; in the data active means activation above about 45%;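 further: cells stimulated with submaximal NPY then isoproterenol with phosphodiesterase inhibitor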
NPY-Y1 ag 2 = NPY-Y1 direct agonists, selectivity assay for NPY-Y2 potentiator project, cell-based, fluorescence | 450 tested, 37% active | shares compounds with NPY-Y2 PAM-ag | activation, % at 3.6 µM | AID 1702, 2009 | HEK293 Y1-CNGC, membrane potential fluorescence, agonism;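 active means activation above the mean of DMSO-only control wells plus 3 SD, cut at about 18% in these data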;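 further: cells stimulated with 1 µM isoproterenol plus the PDE inhibitor Ro 20-1724; 0% = isoproterenol with DMSO and no NPY and 100% = 40 nM NPY; Y1 agonists lower the membrane potential dye signal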
CNGC inh = CNGC cAMP sensor activity inhibitors, counter-screen for NPY-Y2 potentiator project, cell-based, HEK293-CNG parental, membrane potential fluorescence. shares compounds with NPY-Y2 PAM-ag. isoproterenol cAMP. inhibition, % at 3.6 µM. 450 tested, 32% active. AID 1703, 2009;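 active means inhibition above the control-well mean plus 3 SD of those wells, cut at about 22% in these data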;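 further: 0% = DMSO with isoproterenol and 100% = DMSO without isoproterenol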
Y2 agonist ctr = NPY-Y2 direct agonists, counter-screen for NPY-Y2 potentiator project, cell-based, fluorescence; HEK293 Y2/CNGC cells, membrane potential fluorescence, agonist mode; 450 tested, 56% active; activation, % at 3.6 µM; AID 1710, 2009; shares compounds with NPY-Y2 PAM-ag;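 active means activation above the mean of solvent-only control wells plus 3 SD, cut at about 10% in these data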;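 further: cells stimulated by isoproterenol with no NPY added so direct agonism is tested; 0% = DMSO with isoproterenol alone and 100% = NPY at EC100 plus isoproterenol; agonism lowers probe fluorescence through less cAMP and CNG channel opening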
Numbers without * were called inactive; nt = not tested or not shown.

SMILES	WT yeast gro inh	NPY-Y1 antag	NPY Y2 blocker	NPY-Y2 PAM-ag	RAM inhibit	NPY-Y1 PAM-ag	NPY-Y2 pot conf	NPY-Y1 counter	NPY-Y1 ag 2	CNGC inh	Y2 agonist ctr
Cc1ccccc1OCC(O)CN1CCC(C)CC1 (configuration not stated)	3	-4	nt	37*	5	31	21	34	19*	3	42*
CC(C)OC(=O)C(C#N)c1nc2ccccc2nc1N1CCCC1 (configuration not stated)	5	1	2	-16	3	10	nt	nt	nt	nt	nt
COc1ccc(C(=O)/C(C#N)=N/Nc2ccccc2[N+](=O)[O-])cc1	-1	3	0	1	2	-7	nt	nt	nt	nt	nt
CC(=O)Nc1ccc(S(=O)(=O)NCCSCc2c(Cl)cccc2Cl)cc1	-10	-3	0	36*	1	3	-1	-4	-11	-4	-3
O=S(=O)(Nc1cccc2ccccc12)c1cccc2nonc12	nt	nt	nt	63*	nt	19	-1	6	-3	-3	-2
O=C(O)CSc1nc2ccccc2o1	-5	3	7	-2	2	-6	nt	nt	nt	nt	nt
O=C(Cn1cnc([N+](=O)[O-])c1)Nc1cc(Oc2ccc(Cl)cc2Cl)cc([N+](=O)[O-])c1	-12	-5	-6	34*	3	22	35*	38	31*	40*	52*
COc1ccc(NC(=O)c2c(OC)cccc2OC)c(OC)c1	8	0	-1	28*	0	1	9	10	14	13	17*
CCOC(=O)C1=C(Cn2cnc3ccccc32)NC(=O)NC1c1cc(C)ccc1C (configuration not stated)	16	1	8	33*	0	11	20	23	20*	23*	23*
COc1ccc2nc(N3CCCC3)c(C#N)cc2c1	1	4	0	12	0	8	nt	nt	nt	nt	nt
Cn1c(SCC(=O)NCC2CCCO2)nnc1-c1ccc(S(=O)(=O)N2CCCC2)cc1 (configuration not stated)	-8	4	-2	15	1	3	nt	nt	nt	nt	nt
COC(=O)c1ccccc1NC(=O)/C=C/c1ccco1	8	-7	-3	33*	4	26	41*	50*	56*	35*	48*
COc1ccc(-n2nnnc2SCC(=O)NCCc2ccccc2)cc1OC	-7	3	nt	56*	0	14	-2	-4	-1	5	17*
O=C(CCCCn1c(=O)c2ccccc2n(CC(=O)NC2CCCC2)c1=O)NCc1ccco1	-10	9	8	-2	2	6	nt	nt	nt	nt	nt
COc1cccc(NC(=S)N2CCN(c3ccc([N+](=O)[O-])cc3)CC2)c1	0	-4	nt	-2	5	24	nt	nt	nt	nt	nt
O=C(Nc1ccccc1N1CCOCC1)c1ccc2nc[nH]c2c1	-12	-13	nt	41*	2	21	-7	4	1	7	8
CC(=O)N1N=C2c3ccccc3CCC2C1c1cccs1 (configuration not stated)	nt	nt	nt	20	nt	16	nt	nt	nt	nt	nt
Cc1ccc(-n2c(O)cnc2Nc2nc(C)cc(C)n2)cc1	18	-1	-1	2	1	-7	nt	nt	nt	nt	nt
COCCCNC(=O)c1c[nH]c2ccc(S(=O)(=O)N3CCc4ccccc43)cc2c1=O	-8	0	nt	33*	4	12	14	8	-3	1	13*
O=C(O)c1ccc(N2C(=O)/C(=C/C=C/c3ccccc3)SC2=S)cc1	-17	2	nt	10	1	15	nt	nt	nt	nt	nt
CCCC/C(O)=C/c1nc2ccccc2[nH]c1=O	19	6	4	-3	3	7	nt	nt	nt	nt	nt
CC1CN(C(=O)c2cccs2)CCN1C(=O)c1cccs1 (configuration not stated)	-6	1	2	13	-1	14	nt	nt	nt	nt	nt
CCC1(C)Cc2c(sc(NC(=S)NC(=O)c3ccccc3)c2C#N)CO1 (configuration not stated)	8	2	3	6	6	1	nt	nt	nt	nt	nt
Cc1ccc(-c2nc(N)sc2C)cc1	19	2	nt	7	1	-16	nt	nt	nt	nt	nt
O=C(N/N=C\c1ccc(Cl)cc1)C1=NOC2COC3(CCN(c4ccc([N+](=O)[O-])cc4)CC3)OCC12 (configuration not stated)	nt	nt	nt	45*	nt	13	10	-13	16	8	27*
CCOC(=O)C1=C(C)OC(N)=C(C#N)C1c1cc(SCC)oc1C (configuration not stated)	-3	-3	nt	5	1	13	nt	nt	nt	nt	nt
COc1ccc(N=c2cc(-c3ccc(OC)cc3)oc3ccccc23)cc1	76*	-2	3	30*	2	31	52*	74*	61*	53*	54*
COc1ccc(Cn2cnc3c(NS(C)(=O)=O)c(C)c(C)cc32)cc1	8	2	6	35*	-1	19	13	28	13	22	21*
